# Bioassay records: PubChem BioAssay, several laboratories
# TMEM16A inh – mouse TMEM16A channel inhibition, primary screen. Q8BHY3. HEK293 TMEM16A/YFP iodide influx fluorescence, ionomycin. normalized B-score (activity score, 25-100; higher = stronger inhibition) at 10 µM. hit rate 1.2% among 310,000. AID 588511;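 active means ratio plate-corrected score three or more library SD toward inhibition, starting fluorescence score within five deviations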;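 further: score derived from kinetic fluorescence span divided by baseline fluorescence per well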
# Hep lipid drop – hepatic lipid droplet formation modulation; AML12 mouse hepatocytes, oleate lipid droplets, BODIPY imaging; inhibition, % at 6.5 µM; hit rate 0.4% among 240,000;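 active means lipid droplet intensity inhibited by at least 50%, with more than 500 cells counted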
#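 Material: mouse AML12 hepatocyte cell line, fixed after treatment; Timing: compound with oleate, overnight; Technique: high-content imaging of BODIPY-stained droplets and DAPI nuclei; Probe or stimulus: oleate, 100 µM final; Dosing: compound at 6.5 µM only.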
# XBP1 UPR activ – adaptive UPR (XBP1) activation; CHO-XBP1 luciferase reporter, IRE1-XBP1 UPR activation, luminescence; percent of tunicamycin response, DMSO as zero; activation, % at 20 µM; hit rate 0.33% among 330,000; AID 463104;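 active means versus positive control, 20 µM dose yields 30% or more activation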
#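 Material: CHO-XBP1 cells stably carrying IRE1-XBP1-driven luciferase reporter / Amount: 1000 cells per well / Compound: 20 µM, 1% DMSO / Times: 6 h treatment, 37 °C / Detection: luciferase luminescence / Measure: % activation of reporter signal versus tunicamycin and DMSO controls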
# UPR CHOP act – activators of apoptotic arm of unfolded protein response (CHOP); CHO-CHOP luciferase reporter, UPR activation, luminescence; percent of tunicamycin response over DMSO baseline; activation, % at 10 µM; hit rate 0.34% among 330,000; AID 449763;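 active means at 10 µM dose, activation of 40% or more, normalized to positive control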
#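 System: CHO CHOP reporter cells. Amount: 500 cells per well. Buffer or medium: F12 medium, 10% FBS. Compound dosing: one dose, 10 µM in 0.5% DMSO. Incubation: 6 h compound exposure at 37 °C after overnight seeding. Technique: Steady-Glo luciferase luminescence. Benchmarks: tunicamycin and DMSO controls.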
# CHOP inh – CHOP inhibition in unfolded protein response; AID 2732; inhibition, % at 10 µM; hit rate 3.8% among 220,000; CHO-K1 CHOP-promoter luciferase, tunicamycin-induced, 15-18 h;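 active means compounds that reduced the stress-induced luciferase reporter signal by more than about 70% of percent inhibition, limit read from the data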
# TMEM16A act – activates or potentiates the mouse TMEM16A chloride channel; hit rate 0.3% among 340,000; B-score at 10 µM; HEK293 TMEM16A/YFP-H148Q/I152L, iodide quench fluorescence; active compounds read low; Q8BHY3;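 active means fluorescence-ratio B-score plate-corrected deviation score at least 3 library SD below zero, with starting fluorescence score within 5 deviations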;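 further: channel opened by trigger with iodide after compound preincubation; score built on the fluorescence ratio of max minus min over baseline; more negative score means more quench and so TMEM16A activation or potentiation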
# CHOP inh conf – confirmation of CHOP induction inhibitors | shares compounds with CHOP inh | inhibition, % at 10 µM | CHO-CHOP promoter luciferase reporter, tunicamycin-induced, luminescence | hit rate 45% among 2,100 | AID 504437;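 active means mean of three repeat readings of reporter signal inhibition above a set limit, cut at about 70% in these data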
# A number is an active result; . = inactive; / = not tested or not shown. Only some compounds are listed: those with a hit (about 4.2% of all), similar ones and a draw of the others.
SMILES,TMEM16A inh,Hep lipid drop,XBP1 UPR activ,UPR CHOP act,CHOP inh,TMEM16A act,CHOP inh conf
Cc1cccc(/C=C/C(=O)c2cc(Br)ccc(=O)c2O)c1,25,.,.,.,101.9,.,99.8
O=C(OC(C(=O)Nc1cccc(C(F)(F)F)c1)c1ccccc1)C1CCCCC1 (stereo not given),.,.,/,/,106.7,.,.
O=S(=O)(Nc1ccc(-c2csc(-c3ccccc3)n2)cc1)c1ccc(F)cc1,.,.,.,.,104.8,.,.
Cc1cc(N2CCOCC2)nc2ccc(NC(=S)N3CCN(c4ccccc4)CC3)cc12,.,.,.,.,100.7,.,.
O=C(Cn1c(C(F)(F)F)nc2ccccc21)N=Nc1c(O)[nH]c2ccc(Br)cc12,.,.,.,.,105.5,.,115.5
CCOc1ccc2ccccc2c1/C=N/NC(=O)CC1(C)OCCCO1,.,.,.,.,.,.,/
O=C(NC(Cc1cccc(F)c1)C(=O)O)C1CCCCC1 (stereo not given),/,/,.,.,/,.,/
CC(C)COC(=O)c1cccc2c1-c1ccccc1/C2=N\O,.,.,.,.,101.5,.,.
Cc1cc(=O)oc2cc(OCC(=O)NC3(C#N)CCCCC3)c(Cl)cc12,/,/,.,.,/,.,/
Cc1cccc2cc3c(nc12)SC(=NCC1CCCO1)N(Cc1ccco1)C3 (stereo not given),.,/,.,.,102.9,.,.
CCOC(=O)c1sc(NC(=O)CSc2nnnn2-c2ccc(C)cc2C)nc1C,.,/,.,.,100.2,.,.
CCOC(=O)C1=C(c2ccccc2)NC(SCC(=O)Nc2ccccc2C)=C(C#N)C1c1ccco1 (stereo not given),.,.,.,.,.,.,/
C=CCC(c1ccccc1)N(C(C)=O)c1ccco1 (stereo not given),.,.,.,.,.,.,/
O=C(NCCOc1ccc(Cl)cc1)c1ccc2c(c1)OCCO2,/,/,.,.,/,.,/
Cc1cc(Sc2ncnc(N)c2[N+](=O)[O-])ncn1,.,.,.,.,106.2,.,.
CCC(C(=O)OCC(=O)Nc1ccc(OC)cc1OC)c1ccccc1 (stereo not given),.,.,.,.,.,.,/
COC(=O)c1ccc(C(=O)O)nc1,.,.,.,.,.,.,/
Fc1ccc(-c2csc(-c3ccncc3)n2)cc1,.,.,.,.,.,.,/
COc1ccc(S(=O)(=O)N2CCC(C(=O)NC3CCCC3)CC2)cc1C,.,.,.,.,/,.,/
CCCCn1c(N)c(N(CCOC)C(=O)COC(=O)CCOc2ccccc2C)c(=O)[nH]c1=O,.,/,.,.,/,.,/
Cc1ccc(NC(=O)CSC2=C(C#N)C(c3ccco3)C3=C(CC(C)(C)CC3=O)N2)cc1 (stereo not given),.,.,.,.,99.9,.,.
CC1CSC(N(C(=O)c2ccc(S(C)(=O)=O)cc2)c2ccc(Cl)cc2)=N1 (stereo not given),.,.,.,.,/,.,/
O=C(Nc1ccccc1-c1nc2ccccc2[nH]1)c1sc2ccccc2c1Cl,.,.,.,.,96.6,/,105.8
Cc1ccc2nc(-c3cc(-c4ccccc4)no3)cn2c1,.,.,.,.,105.0,.,73.9
O=c1[nH]c(=O)n(Cc2ccco2)c2c1C(C(F)(F)F)(C(F)(F)F)N=C(c1ccc(F)cc1)N2,.,.,.,.,100,.,87
SMILES,TMEM16A inh,Hep lipid drop,XBP1 UPR activ,UPR CHOP act,CHOP inh,TMEM16A act,CHOP inh conf
O=c1[nH]c(-c2ccc(F)cc2)nc2c1sc(=S)n2-c1ccccc1,.,.,.,.,.,.,/
CCOC(=O)N1CC=C2C(C#N)=C(N)C(C#N)(C#N)[C@H](c3ccc(OC(C)C)c(OCC)c3)[C@H]2C1,.,.,.,.,.,.,/
COc1cc(O)c(C(=O)CC(=O)c2ccncc2)c(OC)c1,/,/,/,/,/,.,/
O=C(NCCc1ccccc1)C1CCC(CNc2nc(=S)[nH]c3ccccc23)CC1 (stereo not given),.,.,.,.,103.8,.,.
C(=N\N1CCOCC1)/c1cccs1,.,.,.,.,.,.,/
CCN=c1scc(-c2ccco2)n1/N=C/c1ccc(OC)c(O)c1,.,.,.,.,.,.,/
